# Published values of several laboratories.
# Organism: Pseudomonas aeruginosa
# Observed: microbial growth
Compound,assay,system,conditions,MIC
Cc1ccc2[nH]nc(-c3nnc(Nc4ccc(O)cc4)s3)c2c1,,ATCC27853,,63.9 µg/mL
COc1ccc2ccc(O)c(/C=N/[C@H]3CCCC[C@H]3/N=C/c3ccc(-c4ccccc4)cc3O)c2c1,broth dilution,,clinical isolate,> 40 µM
OB1OCc2cc(F)ccc21,broth dilution,,,128 µg/mL
CCCCCCC#Cc1cncc(-c2nnc(SCc3ccc([N+](=O)[O-])cc3)n2CCCN)c1,broth dilution,DSM1128,,> 64 µg/mL
C[C@@H](O)[C@H]1C(=O)N2C(C(=O)O)=C(S[C@@H]3CN[C@H](C(=O)N(C)C)C3)[C@H](C)[C@H]12,broth dilution,ATCC27853,,0.25 µg/mL
Cc1ccc2[nH]nc(-c3nnc(Nc4ccc(F)cc4)s3)c2c1,,ATCC27853,,63.9 µg/mL
CCCCCCC#Cc1cncc(-c2nnc(SCc3cc([N+](=O)[O-])cc([N+](=O)[O-])c3)n2CCOC2OC(CN)C(O)C2O)c1 (stereo not shown),broth dilution,DSM1128,,> 64 µg/mL
CCCCCCCCN=c1ccn(CCCCCCCCCCn2ccc(=NCCCCCCCC)cc2)cc1,,PAO1,,2 µM
COc1ccc2ccc(O)c(/C=N/[C@H]3CCCC[C@H]3/N=C/c3ccc(OCCN4CCCCC4)cc3O)c2c1,broth dilution,,,> 40 µM
Cc1ccc2[nH]nc(-c3nnc(Nc4ccc(Cl)c(Cl)c4)s3)c2c1,,ATCC27853,,121 µg/mL
[H]/N=C(\N/C(=N/[H])NCCCCCCNC(=N)NC(=N)Nc1ccc(Cl)cc1)Nc1ccc(Cl)cc1,,PAO1,,8 µM
CCCCCCC#Cc1cncc(-c2nnc(SCc3ccc([N+](=O)[O-])o3)n2CCCN)c1,broth dilution,DSM1128,,> 64 µg/mL
CNC(C)C1CCC(N)C(OC2C(N)CC(N)C(OC3OCC(C)(O)C(NC)C3O)C2O)O1 (stereo not shown),broth dilution,ATCC27853,,2 µg/mL
CCCCCCC#Cc1cncc(-c2nnc(SCc3cc([N+](=O)[O-])cc([N+](=O)[O-])c3)n2CCCN)c1,broth dilution,DSM1128,,> 64 µg/mL
CC1(C)S[C@@H]2[C@H](NC(=O)[C@H](N)c3ccc(O)cc3)C(=O)N2[C@H]1C(=O)O,broth dilution,ATCC27853,,> 64 µg/mL
Cc1ccc2[nH]nc(-c3nnc(Nc4ccc(Cl)c(Br)c4)s3)c2c1,,ATCC27853,,254 µg/mL
CN(C)[C@@H]1C(O)=C(C(N)=O)C(=O)[C@@]2(O)C(O)=C3C(=O)c4c(O)cccc4[C@@](C)(O)[C@H]3C[C@@H]12,broth dilution,ATCC27853,,16 µg/mL
COc1ccc2ccc(O)c(/C=N/[C@H]3CCCC[C@H]3/N=C/c3c(O)cccc3F)c2c1,broth dilution,,clinical isolate,> 40 µM
Cc1ccc2[nH]nc(-c3nnc(Nc4ccc(Cl)cc4)s3)c2c1,,ATCC27853,,119 µg/mL
C[C@H]1COc2c(N3CCN(C)CC3)c(F)cc3c(=O)c(C(=O)O)cn1c23,,ATCC27853,drug-resistant strain,1 µg/mL
Cc1ccc2[nH]nc(-c3nnc(Nc4ccc(C(F)(F)F)cc4)s3)c2c1,,ATCC27853,,126 µg/mL
CC(C)c1ccc(/C=C2\N=C(SCC(=O)O)N(c3ccccc3)C2=O)cc1,broth dilution,ATCC27 ATCC27853,,12 µg/mL
